# Article PMC6210076 (ACS Omega, 2018)
# Values joined by “and” are separate entries in the source; they are usually repeats but may differ in a detail not shown here. Identical values can stand only once.
# Biological target: T1, HPA (Helix pomatia, UniProt Q2F1K8)
# T1 sequence (Q2F1K8 20-121): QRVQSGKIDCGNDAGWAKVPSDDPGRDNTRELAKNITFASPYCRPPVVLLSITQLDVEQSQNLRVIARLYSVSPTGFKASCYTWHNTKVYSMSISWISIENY
# Assay: Fluorescent microarray competition: Alexa Fluor 647-labeled HPA
# Type: biochemical
# Settings: IC50,microarray (μM); SEM
# Method in brief: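 Glycoconjugates spotted in triplicate on NHS-coated glass slides from PBS pH 8.5 with 5% glycerol. Slides held 17−20 h at 70% humidity, then blocked 1 h at 37 °C in ethanolamine/boric acid/Tween 20 buffer pH 8.5. Probing in 16-well masks under slow agitation, then Tween-PBS washes. Scanned at 635 nm excitation. Mean fluorescence fitted against log competitor concentration.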
compound,measurement,value
"CC(=O)N[C@H]1C(O)O[C@H](CO)[C@H](O)[C@@H]1O (stereo partly drawn) [GalNAc, N-acetyl-D-galactosamine]",IC50,180 µM and 301 µM and 687 µM and 449 µM
